Calls of active or inactive are those of the source. The calls are words filed in the database; no cut-off is given here.
Assays:
A-375 [1] = experiment: Induction of apoptosis in human A-375 cells overexpressing […] assessed as necrotic cells by Annexin V-FITC/PI staining based flow cytometry (Rvb-1.34%); assay type: functional; details: dose 2 µM
A-375 [2] = experiment: Induction of apoptosis in human A-375 cells overexpressing […] assessed as late apoptotic cells by Annexin V-FITC/PI staining based flow cytometry (Rvb-3.10%); assay type: functional; details: dose 2 µM
A-375 [3] = experiment: Induction of apoptosis in human A-375 cells overexpressing […] assessed as live cells by Annexin V-FITC/PI staining based flow cytometry (Rvb-95.1%); assay type: functional; details: dose 2 µM
A-375 [4] = experiment: Induction of apoptosis in human A-375 cells overexpressing […] assessed as early apoptotic cells by Annexin V-FITC/PI staining based flow cytometry (Rvb-0.43%); assay type: functional; details: dose 2 µM
A-375 [5] = experiment: Induction of apoptosis in human A-375 cells assessed as increase in cleaved Caspase-3 expression at 2 uM by Western blot analysis; assay type: functional, cell-based
A-375 [6] = experiment: Induction of apoptosis in human A-375 cells assessed as reduction in Bcl-2 expression at 2 uM by Western blot analysis; assay type: functional, cell-based
A-375 [7] = experiment: Induction of apoptosis in human A-375 cells overexpressing NICD assessed as increase in cleaved Caspase-3 expression at 2 uM by Western blot analysis; assay type: functional, cell-based
A-375 [8] = experiment: Induction of apoptosis in human A-375 cells overexpressing NICD assessed as reduction in Bcl-2 expression at 2 uM by Western blot analysis; assay type: functional, cell-based
A-375 [9] = experiment: Antitumor activity against human A-375 cells xenografted in nude mouse assessed as tumor growth inhibition at 5 mg/kg, ip administered every other day for 10 days measured post-last dose by caliper method; assay type: functional, organism-based; details: time 10.0 day
Summary of the method: (§1)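 Male nude mice, 6 weeks old, were given A375 cells (2X 106) subcutaneously. After one week, animals with palpable xenografts were randomised into two groups: DMSO vehicle, or compound at 5 mg/kg i.p. every other day for 10 days. Tumour volume was measured, and body weight was monitored.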

[10] = Toxicity in human A-375 cells xenografted nude mouse assessed as change in body weight at 5 mg/kg, ip administered every other day for 10 days and measured during compound dosing; assay type: organism-based; details: in vivo, 240 h, time 10 day; summary of the method: as §1
[11] = target: T1, Histone-lysine N-methyltransferase EHMT2 (Homo sapiens) (UniProt Q96KQ7); experiment: Inhibition of G9a in human A-375 cells assessed as reduction in AKT phosphorylation at 2 uM by Western blot analysis; assay type: cell-based
T1 sequence (whole entry): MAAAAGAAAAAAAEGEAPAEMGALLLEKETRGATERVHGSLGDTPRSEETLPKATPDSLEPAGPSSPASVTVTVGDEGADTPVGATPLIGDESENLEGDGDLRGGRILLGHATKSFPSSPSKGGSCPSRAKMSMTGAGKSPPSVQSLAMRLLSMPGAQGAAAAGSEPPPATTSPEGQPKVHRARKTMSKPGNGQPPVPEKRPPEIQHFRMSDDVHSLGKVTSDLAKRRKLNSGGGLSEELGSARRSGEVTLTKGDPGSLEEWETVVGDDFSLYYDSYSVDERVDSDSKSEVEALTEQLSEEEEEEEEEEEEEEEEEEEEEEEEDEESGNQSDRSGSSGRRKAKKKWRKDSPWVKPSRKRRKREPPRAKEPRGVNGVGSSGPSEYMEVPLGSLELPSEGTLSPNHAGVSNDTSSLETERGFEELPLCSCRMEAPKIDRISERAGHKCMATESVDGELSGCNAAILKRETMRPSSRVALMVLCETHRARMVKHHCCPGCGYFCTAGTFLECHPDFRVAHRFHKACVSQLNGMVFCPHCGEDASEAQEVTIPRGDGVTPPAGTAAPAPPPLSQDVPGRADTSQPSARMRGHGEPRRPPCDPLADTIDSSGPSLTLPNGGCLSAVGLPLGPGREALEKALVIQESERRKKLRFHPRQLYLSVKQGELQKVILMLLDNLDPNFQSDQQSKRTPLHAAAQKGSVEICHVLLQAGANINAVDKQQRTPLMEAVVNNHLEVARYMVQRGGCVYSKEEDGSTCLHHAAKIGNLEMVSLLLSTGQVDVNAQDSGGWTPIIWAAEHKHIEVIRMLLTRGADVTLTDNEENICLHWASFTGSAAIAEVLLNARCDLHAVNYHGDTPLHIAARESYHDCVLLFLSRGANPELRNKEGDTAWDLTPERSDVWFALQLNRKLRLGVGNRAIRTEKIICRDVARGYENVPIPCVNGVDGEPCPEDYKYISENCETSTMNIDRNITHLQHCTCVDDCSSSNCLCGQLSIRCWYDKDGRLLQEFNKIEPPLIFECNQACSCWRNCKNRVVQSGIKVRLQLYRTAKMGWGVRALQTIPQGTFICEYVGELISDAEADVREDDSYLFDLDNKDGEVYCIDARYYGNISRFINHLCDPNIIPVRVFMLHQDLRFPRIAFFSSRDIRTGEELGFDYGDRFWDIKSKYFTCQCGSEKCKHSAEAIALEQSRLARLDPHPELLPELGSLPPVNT

[12] = target: T1, Histone-lysine N-methyltransferase EHMT2 (Homo sapiens); experiment: Inhibition of G9a in human M14 cells assessed as reduction in AKT phosphorylation at 2 uM by Western blot analysis; assay type: cell-based
[13] = target: T1, Histone-lysine N-methyltransferase EHMT2 (Homo sapiens); experiment: Inhibition of G9a in human A-375 cells overexpressing NICD assessed as reduction in AKT phosphorylation at 2 uM by Western blot analysis; assay type: cell-based
[14] = target: T1, Histone-lysine N-methyltransferase EHMT2 (Homo sapiens); experiment: Inhibition of G9a in human M14 cells overexpressing NICD assessed as reduction in AKT phosphorylation at 2 uM by Western blot analysis; assay type: cell-based
M14 [15] = experiment: Induction of apoptosis in human M14 cells assessed as increase in cleaved Caspase-3 expression at 2 uM by Western blot analysis; assay type: functional, cell-based
M14 [16] = experiment: Induction of apoptosis in human M14 cells assessed as reduction in Bcl-2 expression at 2 uM by Western blot analysis; assay type: functional, cell-based
M14 [17] = experiment: Induction of apoptosis in human M14 cells overexpressing NICD assessed as increase in cleaved Caspase-3 expression at 2 uM by Western blot analysis; assay type: functional, cell-based
M14 [18] = experiment: Induction of apoptosis in human M14 cells overexpressing NICD assessed as reduction in Bcl-2 expression at 2 uM by Western blot analysis; assay type: functional, cell-based
M14 [19] = experiment: Induction of apoptosis in human M14 cells assessed as necrotic cells at 2 uM by Annexin V-FITC/PI staining based flow cytometry (reference value: 1.34%); assay type: functional
M14 [20] = experiment: Induction of apoptosis in human M14 cells assessed as late apoptotic cells at 2 uM by Annexin V-FITC/PI staining based flow cytometry (reference value: 3.10%); assay type: functional
M14 [21] = experiment: Induction of apoptosis in human M14 cells assessed as live cells at 2 uM by Annexin V-FITC/PI staining based flow cytometry (reference value: 95.1%); assay type: functional
M14 [22] = experiment: Induction of apoptosis in human M14 cells assessed as early apoptotic cells at 2 uM by Annexin V-FITC/PI staining based flow cytometry (reference value: 0.43%); assay type: functional
M14 [23] = experiment: Induction of apoptosis in human M14 cells overexpressing NCID assessed as necrotic cells by Annexin V-FITC/PI staining based flow cytometry (Rvb-1.34%); assay type: functional; details: dose 2 µM
M14 [24] = experiment: Induction of apoptosis in human M14 cells overexpressing NCID assessed as late apoptotic cells by Annexin V-FITC/PI staining based flow cytometry (Rvb-3.10%); assay type: functional; details: dose 2 µM
M14 [25] = experiment: Induction of apoptosis in human M14 cells overexpressing NCID assessed as live cells by Annexin V-FITC/PI staining based flow cytometry (Rvb-95.1%); assay type: functional; details: dose 2 µM
M14 [26] = experiment: Induction of apoptosis in human M14 cells overexpressing NCID assessed as early apoptotic cells by Annexin V-FITC/PI staining based flow cytometry (Rvb-0.43%); assay type: functional; details: dose 2 µM

inhibition [11]: Active | inhibition [12]: Active | inhibition [13]: inactive | inhibition [14]: inactive
Compound: COc1cc2c(NC3CCN(C(C)C)CC3)nc(N3CCC(F)(F)CC3)nc2cc1OCCCN1CCCC1
Activity (A-375 [1]): 0.76% | Activity (A-375 [2]): 3.59% | Activity (A-375 [3]): 94.9% | Activity (A-375 [4]): 0.75% | Activity (A-375 [5]): Active | Activity (A-375 [6]): Active | Activity (A-375 [7]): inactive | Activity (A-375 [8]): inactive | TGI (A-375 [9]): Active | Activity [10]: Non-Toxic | Activity (M14 [15]): Active | Activity (M14 [16]): Active | Activity (M14 [17]): inactive | Activity (M14 [18]): inactive | Activity (M14 [19]): 0.27% | Activity (M14 [20]): 5.17% | Activity (M14 [21]): 89.8% | Activity (M14 [22]): 4.8% | Activity (M14 [23]): 0.76% | Activity (M14 [24]): 3.59% | Activity (M14 [25]): 94.9% | Activity (M14 [26]): 0.75%

From ChEMBL document CHEMBL5712912, “Abnormal overexpression of G9a in melanoma cells promotes cancer progression via upregulation of the Notch1 signaling pathway” (Aging (Albany NY), 2020)
